Test results published in ChEMBL document CHEMBL1121367, “Synthesis and antiallergic properties of some 4H,5H-pyrano[3,2-c][1]benzopyran-4-one, 4H,5H-[1]benzothiopyrano[4,3-b]pyran-4-one, and 1,4-dihydro-5h-[1]benzothiopyrano[4,3-b]pyridin-4-one derivatives” (1980).

Columns and labels:
[1] = test system: Rattus norvegicus; experiment: In vivo inhibition of passive cutaneous anaphylaxis in rats when administered i.p.; format: functional; settings: ip, read-out: ID50 (the source's name)
How it was run: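 Adult male Charles River rats (140-160 g, six per group) were sensitized intradermally at two sites with rat serum containing reaginic antibodies to chicken ovalbumin. After 48 h they were challenged iv with 10 mg/kg ovalbumin in 1% Evans blue. Compound was given ip 15 min before challenge. Bluing area was measured 30 min later, and percent inhibition was calculated. ID50 was read graphically from the dose-response curve.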

[2] = test system: Rattus norvegicus; experiment: In vivo inhibition of passive cutaneous anaphylaxis in rats when administered i.v.; format: functional; settings: iv, read-out: ID50 (the source's name)
How it was run: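 Rats (adult male Charles River, 140-160 g, six per group) were sensitized intradermally at two sites with reaginic rat antiserum to chicken ovalbumin. After 48 h, compound at 30, 10 or 3 mg/kg iv was given simultaneously with the iv challenge of 10 mg/kg ovalbumin in 1% Evans blue. Dermal bluing area was measured at 30 min, and percent inhibition was calculated. ID50 was taken graphically from the dose-response curve.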

Row | SMILES | ED50 [1] | ED50 [2]
1 | Cc1c(-c2nn[nH]n2)oc2c(c1=O)CS(=O)(=O)c1ccccc1-2 | 100 mg/kg | 
2 | CCC(C)c1ccc2c(c1)-c1nc(C(=O)O)cc(O)c1CS2(=O)=O (stereo not drawn) | > 30 mg/kg | > 30 mg/kg
3 | CCC(C)c1ccc2c(c1)-c1oc(C(=O)O)cc(=O)c1CS2.NCCO (stereo not drawn) | > 30 mg/kg | 25 mg/kg
4 | O=C([O-])c1cc(=O)c2c(OCC(O)COc3cccc4oc(C(=O)[O-])cc(=O)c34)cccc2o1.[Na+].[Na+] [CROMOLYN SODIUM] | 16.6 mg/kg | 1 mg/kg
5 | CCCCc1ccc2c(c1)-c1oc(C(=O)O)cc(=O)c1CS2.NCCO | > 30 mg/kg | 19 mg/kg
6 | Cc1c(-c2nn[nH]n2)oc2c(c1=O)CSc1ccccc1-2 | > 30 mg/kg | 
7 | NCCO.O=C(O)c1cc(=O)c2c(o1)-c1cc(Cl)ccc1SC2 | > 100 mg/kg | 28 mg/kg
8 | O=c1c(CO)coc2c1COc1ccccc1-2 | 23 mg/kg | 
9 | O=C([O-])c1cc(=O)c2c(o1)-c1ccccc1OC2.[K+] |  | 12 mg/kg
10 | O=c1c(CO)coc2c1CSc1ccccc1-2 | > 30 mg/kg | > 30 mg/kg
11 | Cc1ccc(Cl)c2c1SCc1c(O)cc(C(=O)O)nc1-2.NCCO | > 30 mg/kg | > 30 mg/kg
12 | NCCO.O=C(O)c1cc(=O)c2c(o1)-c1ccccc1S(=O)(=O)C2 | > 100 mg/kg | > 30 mg/kg
13 | CCC(C)c1ccc2c(c1)-c1nc(C(=O)O)cc(O)c1CS2.NCCO (stereo not drawn) | 27 mg/kg | 8.2 mg/kg
14 | CC1Sc2ccccc2-c2oc(C(=O)O)cc(=O)c21.NCCO (stereo not drawn) | 29 mg/kg | 8.4 mg/kg
15 | Cc1ccc(Cl)c2c1SCc1c-2oc(C(=O)O)cc1=O.NCCO | > 100 mg/kg | 30 mg/kg
16 | NCCO.O=C(O)c1cc(O)c2c(n1)-c1cc(Cl)ccc1SC2 | 33 mg/kg | 3.3 mg/kg
17 | Cc1ccc2c(c1)-c1oc(C(=O)O)cc(=O)c1CS2.NCCO | > 30 mg/kg | 19 mg/kg
18 | NCCO.O=C(O)c1cc(O)c2c(n1)-c1ccccc1SC2 | > 30 mg/kg | 5.3 mg/kg
19 | Cc1ccc2c(c1)-c1nc(C(=O)O)cc(O)c1CS2.NCCO | 34 mg/kg | 6.9 mg/kg
20 | NCCO.O=C(O)c1cc(=O)c2c(o1)-c1ccccc1SC2 | > 100 mg/kg | 25 mg/kg
21 | CCCCc1ccc2c(c1)-c1nc(C(=O)O)cc(O)c1CS2.NCCO | 20 mg/kg | 12 mg/kg
